# Calls of active or inactive are those of the source. No cut-off for these calls is given here.
# Experiments:
# [1] = target: T1, Cytochrome P450 1A2 (Homo sapiens, UniProt P05177); experiment: Inhibition of human CYP1A2
# T1 sequence (P05177 whole entry): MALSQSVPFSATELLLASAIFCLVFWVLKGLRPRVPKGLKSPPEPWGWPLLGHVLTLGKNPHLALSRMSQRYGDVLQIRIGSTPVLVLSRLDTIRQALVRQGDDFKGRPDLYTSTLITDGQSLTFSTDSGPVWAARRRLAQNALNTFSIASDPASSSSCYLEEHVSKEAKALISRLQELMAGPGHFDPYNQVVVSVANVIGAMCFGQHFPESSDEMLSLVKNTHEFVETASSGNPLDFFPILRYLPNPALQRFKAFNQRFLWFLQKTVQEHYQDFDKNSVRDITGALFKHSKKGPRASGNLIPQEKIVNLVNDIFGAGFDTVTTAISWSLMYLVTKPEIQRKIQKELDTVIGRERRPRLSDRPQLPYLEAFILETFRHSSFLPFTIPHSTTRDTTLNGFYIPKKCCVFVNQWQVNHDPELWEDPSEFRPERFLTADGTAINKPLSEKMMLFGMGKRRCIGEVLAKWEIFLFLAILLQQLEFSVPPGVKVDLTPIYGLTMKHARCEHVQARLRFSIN
# Outline: (§1)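 Human liver microsomes (final 0.1 mg/mL) in 0.1 M potassium phosphate, pH 7.4, with a probe cocktail: phenacetin 10 µM (1A2), diclofenac 5 µM (2C9), dextromethorphan 5 µM (2D6) and midazolam 2 µM (3A4). Compound at 100 nM–30 µM final, in duplicate, preincubated 15 min at 37 °C. NADPH (1 mM) reaction ran 8 min, was quenched with cold acetonitrile, and read by LC/MS/MS (MRM). IC50 determined.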
# [2] = test system: Plasma; experiment: Cmax in Sprague-Dawley rat plasma at 10 mg/kg, sc; type: ADME, organism-based; parameters: dose 10 mg/kg, route subcutaneous; conditions: in vivo
# Outline: (§2)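 Rats dosed subcutaneously at 10 mg/kg as a 10% tween 80 microsuspension. […] In vivo samples were quantified by LC/MS/MS (ESI, positive-mode MRM) after gradient elution on a C18 column.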
# [3] = target: Metabotropic glutamate receptor 5 (Rattus norvegicus) (UniProt P31424); experiment: Positive allosteric modulation in rat mGluR5 receptor expressed in HEK293 cells assessed as effect on calcium mobilization at 10 uM relative to glutamate
# [4] = target: Metabotropic glutamate receptor 6 (Rattus norvegicus) (UniProt P35349); experiment: Positive allosteric modulation in rat mGluR6 receptor expressed in HEK293 cells assessed as effect on thallium flux at 10 uM relative to glutamate; type: cell-based
# [5] = target: Cytochrome P450 3A4 (Homo sapiens, UniProt P08684); experiment: Inhibition of human CYP3A4; outline: as §1
# Sequence of Cytochrome P450 3A4 (P08684 whole entry): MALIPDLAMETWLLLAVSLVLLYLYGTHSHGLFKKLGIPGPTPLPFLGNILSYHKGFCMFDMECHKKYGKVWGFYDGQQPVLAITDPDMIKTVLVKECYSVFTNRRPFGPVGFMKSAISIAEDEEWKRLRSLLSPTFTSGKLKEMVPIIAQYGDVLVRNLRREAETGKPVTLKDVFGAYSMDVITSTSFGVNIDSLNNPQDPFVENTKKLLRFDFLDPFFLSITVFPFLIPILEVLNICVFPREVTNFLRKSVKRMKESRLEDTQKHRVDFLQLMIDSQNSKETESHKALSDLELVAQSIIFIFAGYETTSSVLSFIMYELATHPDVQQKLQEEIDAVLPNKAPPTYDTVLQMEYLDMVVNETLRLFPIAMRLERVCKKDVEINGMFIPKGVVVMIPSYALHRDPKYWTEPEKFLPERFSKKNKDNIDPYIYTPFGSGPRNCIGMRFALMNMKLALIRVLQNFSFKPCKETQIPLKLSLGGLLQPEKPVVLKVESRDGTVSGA
# [6] = target: Metabotropic glutamate receptor 4 (Rattus norvegicus) (UniProt P31423); experiment: Positive allosteric modulation of rat mGluR4 expressed in CHO cells coexpressing Gqi5 assessed as calcium mobilization relative to PHCCC; type: functional, cell-based
# Sequence of Metabotropic glutamate receptor 4 (Rattus norvegicus) (P31423 whole entry): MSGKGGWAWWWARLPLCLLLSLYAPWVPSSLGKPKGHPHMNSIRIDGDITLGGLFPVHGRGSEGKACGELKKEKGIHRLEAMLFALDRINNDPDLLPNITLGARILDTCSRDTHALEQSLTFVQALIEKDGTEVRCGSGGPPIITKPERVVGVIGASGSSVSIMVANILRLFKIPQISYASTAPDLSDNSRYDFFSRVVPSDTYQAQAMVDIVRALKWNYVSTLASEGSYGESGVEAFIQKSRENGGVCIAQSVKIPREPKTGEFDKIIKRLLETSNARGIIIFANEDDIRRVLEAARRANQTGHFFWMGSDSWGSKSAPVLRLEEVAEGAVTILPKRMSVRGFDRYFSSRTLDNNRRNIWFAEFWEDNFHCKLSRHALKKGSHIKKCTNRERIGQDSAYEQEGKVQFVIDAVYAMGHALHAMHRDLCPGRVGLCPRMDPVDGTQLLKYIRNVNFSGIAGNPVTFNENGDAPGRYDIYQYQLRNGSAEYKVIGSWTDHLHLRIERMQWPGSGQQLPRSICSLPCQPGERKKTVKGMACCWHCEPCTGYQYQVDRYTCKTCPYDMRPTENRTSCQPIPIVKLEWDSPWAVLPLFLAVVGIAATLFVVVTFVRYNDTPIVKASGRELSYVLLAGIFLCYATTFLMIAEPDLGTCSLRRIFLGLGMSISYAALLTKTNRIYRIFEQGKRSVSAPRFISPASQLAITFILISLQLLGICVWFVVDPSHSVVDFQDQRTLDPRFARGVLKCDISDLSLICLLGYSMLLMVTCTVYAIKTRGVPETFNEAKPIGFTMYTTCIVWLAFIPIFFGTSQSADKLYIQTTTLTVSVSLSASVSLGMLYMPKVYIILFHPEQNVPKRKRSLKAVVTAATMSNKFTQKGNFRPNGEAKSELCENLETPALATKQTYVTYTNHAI
# [7] = target: Metabotropic glutamate receptor 4 (Rattus norvegicus, UniProt P31423); experiment: Positive allosteric modulation of rat mGluR4 expressed in CHO cells coexpressing Gqi5 assessed as calcium mobilization; type: functional, cell-based; conditions: read-out: EC50
# Sequence of Metabotropic glutamate receptor 4 (Rattus norvegicus, UniProt P31423) (P31423 whole entry): as above
# [8] = in vivo; conditions: Sprague-Dawley, rat, sc, 10 mg/kg
# [9] = target: Metabotropic glutamate receptor 1 (Rattus norvegicus) (UniProt P23385); experiment: Positive allosteric modulation in rat mGluR1 receptor expressed in HEK293 cells assessed as effect on calcium mobilization at 10 uM relative to glutamate
# Sequence of Metabotropic glutamate receptor 1 (Rattus norvegicus) (P23385 19-1199 limits assumed): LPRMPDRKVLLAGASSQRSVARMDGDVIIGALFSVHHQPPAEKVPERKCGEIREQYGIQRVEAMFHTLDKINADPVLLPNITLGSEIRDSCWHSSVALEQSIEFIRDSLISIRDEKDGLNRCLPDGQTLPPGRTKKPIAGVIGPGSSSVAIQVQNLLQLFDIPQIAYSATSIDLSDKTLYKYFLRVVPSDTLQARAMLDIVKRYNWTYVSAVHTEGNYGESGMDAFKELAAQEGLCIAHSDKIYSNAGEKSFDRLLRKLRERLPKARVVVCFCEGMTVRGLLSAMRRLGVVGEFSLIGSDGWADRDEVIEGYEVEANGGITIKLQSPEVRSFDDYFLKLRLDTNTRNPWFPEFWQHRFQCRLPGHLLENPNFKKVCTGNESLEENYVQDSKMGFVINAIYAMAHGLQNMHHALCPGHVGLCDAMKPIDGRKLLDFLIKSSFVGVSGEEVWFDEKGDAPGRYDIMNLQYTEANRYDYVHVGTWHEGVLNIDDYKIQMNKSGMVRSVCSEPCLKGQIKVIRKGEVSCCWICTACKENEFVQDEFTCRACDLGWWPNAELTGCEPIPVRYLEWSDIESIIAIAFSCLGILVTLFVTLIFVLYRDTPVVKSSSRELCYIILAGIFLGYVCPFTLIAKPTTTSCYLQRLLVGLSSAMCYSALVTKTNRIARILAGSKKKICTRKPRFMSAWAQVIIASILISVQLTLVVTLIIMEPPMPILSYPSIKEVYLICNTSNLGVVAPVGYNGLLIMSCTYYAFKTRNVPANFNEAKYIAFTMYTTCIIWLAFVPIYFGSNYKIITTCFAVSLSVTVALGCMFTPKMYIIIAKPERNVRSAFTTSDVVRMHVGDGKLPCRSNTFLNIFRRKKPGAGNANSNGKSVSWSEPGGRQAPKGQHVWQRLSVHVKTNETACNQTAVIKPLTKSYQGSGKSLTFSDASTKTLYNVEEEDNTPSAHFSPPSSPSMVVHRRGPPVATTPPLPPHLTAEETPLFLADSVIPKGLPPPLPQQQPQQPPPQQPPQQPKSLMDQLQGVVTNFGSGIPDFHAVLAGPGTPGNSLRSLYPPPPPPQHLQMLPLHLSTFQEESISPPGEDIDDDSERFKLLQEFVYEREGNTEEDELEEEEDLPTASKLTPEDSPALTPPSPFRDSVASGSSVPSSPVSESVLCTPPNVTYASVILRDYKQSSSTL
# [10] = test system: Plasma; experiment: AUC in Sprague-Dawley rat brain at 10 mg/kg, sc; type: ADME, organism-based; parameters: dose 10 mg/kg, route subcutaneous; conditions: in vivo
# [11] = target: Metabotropic glutamate receptor 3 (Rattus norvegicus) (UniProt P31422); experiment: Positive allosteric modulation in rat mGluR3 receptor expressed in HEK293 cells assessed as effect on thallium flux at 10 uM relative to glutamate; type: cell-based
# Sequence of Metabotropic glutamate receptor 3 (Rattus norvegicus) (P31422 23-879 limits assumed): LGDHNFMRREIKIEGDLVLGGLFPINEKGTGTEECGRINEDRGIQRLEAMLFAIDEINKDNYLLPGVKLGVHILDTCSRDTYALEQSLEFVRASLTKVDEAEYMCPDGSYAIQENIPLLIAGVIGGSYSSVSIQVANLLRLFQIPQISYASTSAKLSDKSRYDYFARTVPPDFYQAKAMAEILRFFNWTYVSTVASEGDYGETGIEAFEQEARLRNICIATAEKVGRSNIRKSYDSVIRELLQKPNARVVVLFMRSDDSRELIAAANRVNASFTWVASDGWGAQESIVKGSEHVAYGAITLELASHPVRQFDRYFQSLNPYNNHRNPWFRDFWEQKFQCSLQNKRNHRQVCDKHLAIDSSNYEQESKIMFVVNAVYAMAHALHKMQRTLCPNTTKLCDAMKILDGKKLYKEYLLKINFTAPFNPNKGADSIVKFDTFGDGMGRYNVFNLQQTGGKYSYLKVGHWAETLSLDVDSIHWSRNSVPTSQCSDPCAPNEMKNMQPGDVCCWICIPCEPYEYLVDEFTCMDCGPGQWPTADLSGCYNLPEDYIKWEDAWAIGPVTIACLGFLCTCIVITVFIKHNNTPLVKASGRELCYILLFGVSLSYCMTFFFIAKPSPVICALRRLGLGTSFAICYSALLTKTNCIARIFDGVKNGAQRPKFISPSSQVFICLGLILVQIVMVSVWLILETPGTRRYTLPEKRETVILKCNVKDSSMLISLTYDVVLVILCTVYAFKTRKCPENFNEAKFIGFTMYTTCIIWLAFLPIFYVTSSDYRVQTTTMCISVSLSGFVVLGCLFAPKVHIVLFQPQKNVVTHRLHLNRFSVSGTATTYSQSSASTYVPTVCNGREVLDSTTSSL
# Outline: (§3)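 HEK-293 cells co-expressing the rat receptor and GIRK channels, plated at 15,000 cells/well overnight, then loaded with BTC-AM (1.7 µM) for 1 h at room temperature. Vehicle or compound at 10 µM final was added, and 2.5 min later a full glutamate concentration-response was given in thallium-containing buffer. Thallium flux was read by fluorescence and the leftward or rightward shift of the glutamate curve recorded.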
# [12] = target: Cytochrome P450 2C9 (Homo sapiens, UniProt P11712); experiment: Inhibition of human CYP2C9; outline: as §1
# [13] = AUC in Sprague-Dawley rat plasma at 10 mg/kg, sc; type: ADME, organism-based; parameters: dose 10 mg/kg, route subcutaneous
# [14] = target: Metabotropic glutamate receptor 4 (Homo sapiens, UniProt Q14833); experiment: Positive allosteric modulation of human mGluR4 expressed in CHO cells coexpressing Gqi5 assessed as calcium mobilization relative to PHCCC; type: functional, cell-based
# Sequence of Metabotropic glutamate receptor 4 (Homo sapiens, UniProt Q14833) (Q14833 whole entry): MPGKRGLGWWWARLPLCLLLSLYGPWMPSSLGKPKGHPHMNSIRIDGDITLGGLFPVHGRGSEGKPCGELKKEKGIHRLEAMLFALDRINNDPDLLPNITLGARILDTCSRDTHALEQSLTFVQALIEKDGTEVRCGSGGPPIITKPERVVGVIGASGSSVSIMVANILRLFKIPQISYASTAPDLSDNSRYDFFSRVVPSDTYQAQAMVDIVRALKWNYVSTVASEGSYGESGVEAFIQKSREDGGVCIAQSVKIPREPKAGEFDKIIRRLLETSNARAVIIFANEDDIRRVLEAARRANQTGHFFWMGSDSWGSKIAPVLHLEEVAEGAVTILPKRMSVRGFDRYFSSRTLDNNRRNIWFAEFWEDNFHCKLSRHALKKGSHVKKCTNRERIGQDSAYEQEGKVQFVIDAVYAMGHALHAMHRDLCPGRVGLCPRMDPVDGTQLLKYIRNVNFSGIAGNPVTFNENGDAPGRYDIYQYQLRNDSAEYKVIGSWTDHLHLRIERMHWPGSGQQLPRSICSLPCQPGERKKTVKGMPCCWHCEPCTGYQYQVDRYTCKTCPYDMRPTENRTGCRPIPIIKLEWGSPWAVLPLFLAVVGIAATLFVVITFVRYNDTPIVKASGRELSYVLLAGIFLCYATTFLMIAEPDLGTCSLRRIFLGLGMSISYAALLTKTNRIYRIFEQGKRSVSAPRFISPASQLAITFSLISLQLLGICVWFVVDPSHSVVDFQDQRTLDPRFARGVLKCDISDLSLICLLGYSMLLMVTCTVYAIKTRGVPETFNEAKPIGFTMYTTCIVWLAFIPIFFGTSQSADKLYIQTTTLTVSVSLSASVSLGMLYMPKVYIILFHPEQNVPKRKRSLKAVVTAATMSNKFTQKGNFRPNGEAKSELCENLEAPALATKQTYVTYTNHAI
# Outline: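 CHO cells stably expressing human mGlu4 with Gqi5 were plated at 30,000 cells/well and grown overnight. Cells were loaded with 1 µM Fluo-4 AM for 45 min at 37 °C in HBSS/HEPES/2.5 mM probenecid buffer. […] Ca2+ fluorescence was read (ex 470, em 540 nm). Curves were fitted with a four-parameter logistic; ≥3 independent runs in triplicate.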
# [15] = Plasma protein binding in Sprague-Dawley rat; type: ADME, cell-free; conditions: read-out: PPB
# Outline: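 Equilibrium dialysis of compound spiked into rat plasma against 25 mM phosphate buffer, pH 7.4. Dialysis ran 4 h at 37 °C with shaking. Both chambers were matrix-matched, extracted with cold acetonitrile and quantified by LC/MS/MS. Triplicate within one plate.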
# [16] = Cmax in Sprague-Dawley rat brain at 10 mg/kg, sc; type: ADME, organism-based; parameters: dose 10 mg/kg, route subcutaneous; outline: as §2
# [17] = target: Metabotropic glutamate receptor 2 (Rattus norvegicus) (UniProt P31421); experiment: Positive allosteric modulation in rat mGluR2 receptor expressed in HEK293 cells assessed as effect on thallium flux at 10 uM relative to glutamate; type: cell-based; outline: as §3
# [18] = in vivo; conditions: Sprague-Dawley, rat, brain/plasma, iv, 1 mg/kg
# [19] = target: Cytochrome P450 2D6 (Homo sapiens, UniProt P10635); experiment: Inhibition of human CYP2D6; outline: as §1
# Sequence of Cytochrome P450 2D6 (P10635 whole entry): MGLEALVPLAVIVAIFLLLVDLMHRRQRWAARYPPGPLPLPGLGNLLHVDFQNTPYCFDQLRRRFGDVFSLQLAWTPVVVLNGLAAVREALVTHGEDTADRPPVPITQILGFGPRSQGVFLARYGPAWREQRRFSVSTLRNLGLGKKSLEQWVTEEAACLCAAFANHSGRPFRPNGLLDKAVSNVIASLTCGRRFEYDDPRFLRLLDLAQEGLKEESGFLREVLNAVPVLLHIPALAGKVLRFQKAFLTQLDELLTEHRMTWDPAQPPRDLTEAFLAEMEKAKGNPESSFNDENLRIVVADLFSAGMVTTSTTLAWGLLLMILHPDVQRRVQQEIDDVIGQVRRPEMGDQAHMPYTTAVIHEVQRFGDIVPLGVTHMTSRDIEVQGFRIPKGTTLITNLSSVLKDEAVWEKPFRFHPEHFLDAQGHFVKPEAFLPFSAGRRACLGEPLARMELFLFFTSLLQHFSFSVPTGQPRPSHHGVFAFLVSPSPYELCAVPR
smiles,measurement,setting,value
O=C(Nc1ccc(NC(=O)c2ccccc2Cl)c(Cl)c1)c1ccccn1,INH,[1],> 30 µM
same,Cmax,[2],198.1 ng/mL
same,Activity,[3],inactive
same,Activity,[4],inactive
same,INH,[5],> 30 µM
same,Activity,[6],128%
same,EC50,[7],570 nM
same,Tmax,[8],30 min
same,Activity,[9],inactive
same,AUC,[10],681 ng·h/g
same,Activity,[11],inactive
same,INH,[12],11.8 µM
same,AUC(0-t),[13],658 ng·h/mL
same,Activity,[14],77.9%
same,fraction unbound,[15],< 0.005
same,Cmax,[16],163 ng/g
same,Activity,[17],inactive
same,Kp,[18],1.04
same,INH,[19],13.1 µM
